The results in this text go back to PubChem BioAssay.

The nature of assay [1]: Her2 expression decrease, cell viability multiplex – SKBR3 breast tumor cells, AlphaScreen, ATP viability, primary screen (AID 461;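 active = Her2 level under about 52% in both replicate screens, with viability over 70% of control, limit read from the data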;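 as to Her2 level: lower value means less Her2 protein in the cells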;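 as to viability: percent of carrier control wells set as 100% viability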). As to conditions: SKBR3 Her2 protein level, 18-24 h, measured here: SKBR3 viability, ATP luminescence, at 10 µM.
Assay [2] concerns the target Receptor tyrosine-protein kinase erbB-2 (Homo sapiens) (UniProt P04626). The assay is described as above. The note with it: 18-24 h, at 10 µM, stronger effect = lower value.
A short description of assay [3]: reduced viability of SK-BR-3 breast cancer cells – cell-based, 24 h, human, pilot screen (AID 572;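 active = viability at or below 10% of carrier control in both of two separate runs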;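 also: compound exposure lasted between 18 and 24 h rather than exactly 24 h; 100% = carrier-treated control wells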). As to conditions: SK-BR-3 viability, CellTiter-Glo luminescence, at 10 µM, stronger effect = lower value.
Assay [4] in a line: HUVEC growth inhibition – cell-based, human, primary screen (AID 575;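 active = viability at or below 30% in both replicate assays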;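 also: 100% = median of untreated cell wells with 0.1% DMSO on each plate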). As to conditions: HUVEC proliferation, CellTiter-Glo luminescence, 72 h; at 10 µM; stronger effect = lower value. In a few lines: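 Timing: 72 h treatment at 37 °C; material: HUVEC primary cells; technique: CellTiter-Glo luminescence measuring cellular ATP; controls: vehicle and MePR control wells; measure: percent of median DMSO-control luminescence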

Assay [5] is described as follows: H69AR cell proliferation blockers – human, duplicate replicates, primary screen (AID 580;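 active = viability at or under a set limit in both replicates, limit being median viability minus 3 SD, cut at about 48% in these data, passing the limit was not always enough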;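 also: 100% = mean luminescence of untreated wells and 0% = no signal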). As to conditions: H69AR lung tumor cells viability, ATP luminescence, 72 h; at 10 µM; stronger effect = lower value.
Assay [6] can be described thus: MRP1 drug-resistance reversers in H69AR cells – cell-based, doxorubicin co-treatment, pilot screen (AID 601). As to conditions: CellTiter-Glo, 72 h, at 10 µM; for differential viability (reversal): stronger effect = higher value.
A short description of assay [7]: yeast transport mutant growth inhibition pilot in 384-well plates, post-Golgi transport modulator project (AID 636; in the data active = inhibition above about 31%). The note with it: absorbance 615 nm, about 18 h, stronger effect = higher value.
The nature of assay [8]: growth suppression of yeast trafficking mutant, preliminary HTS, modulators of trafficking downstream of Golgi apparatus project, 1536-format plate, OD 615 nm (AID 637; in the data active = inhibition above about 30%). The note with it: yeast transport mutant growth, absorbance 615 nm, 18 h; stronger effect = higher value.
Where [9] appears, read: H69AR cells + 2 uM doxorubicin, measured here: viability with 2 uM doxorubicin, stronger effect = lower value.
Where [10] appears, read: H69AR cells, compound alone cytotoxicity.

The source made the active and inactive calls.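 The calls were made as follows, unless noted: active = viability loss from added drug above about 55%, and viability with drug at most 40%, in both replicates (limit read from the data, passing the limit was not always enough); inconclusive = both conditions met in only one replicate; inactive = neither replicate meets both conditions.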

Chain of Receptor tyrosine-protein kinase erbB-2 (Homo sapiens) (P04626 whole entry, looked up): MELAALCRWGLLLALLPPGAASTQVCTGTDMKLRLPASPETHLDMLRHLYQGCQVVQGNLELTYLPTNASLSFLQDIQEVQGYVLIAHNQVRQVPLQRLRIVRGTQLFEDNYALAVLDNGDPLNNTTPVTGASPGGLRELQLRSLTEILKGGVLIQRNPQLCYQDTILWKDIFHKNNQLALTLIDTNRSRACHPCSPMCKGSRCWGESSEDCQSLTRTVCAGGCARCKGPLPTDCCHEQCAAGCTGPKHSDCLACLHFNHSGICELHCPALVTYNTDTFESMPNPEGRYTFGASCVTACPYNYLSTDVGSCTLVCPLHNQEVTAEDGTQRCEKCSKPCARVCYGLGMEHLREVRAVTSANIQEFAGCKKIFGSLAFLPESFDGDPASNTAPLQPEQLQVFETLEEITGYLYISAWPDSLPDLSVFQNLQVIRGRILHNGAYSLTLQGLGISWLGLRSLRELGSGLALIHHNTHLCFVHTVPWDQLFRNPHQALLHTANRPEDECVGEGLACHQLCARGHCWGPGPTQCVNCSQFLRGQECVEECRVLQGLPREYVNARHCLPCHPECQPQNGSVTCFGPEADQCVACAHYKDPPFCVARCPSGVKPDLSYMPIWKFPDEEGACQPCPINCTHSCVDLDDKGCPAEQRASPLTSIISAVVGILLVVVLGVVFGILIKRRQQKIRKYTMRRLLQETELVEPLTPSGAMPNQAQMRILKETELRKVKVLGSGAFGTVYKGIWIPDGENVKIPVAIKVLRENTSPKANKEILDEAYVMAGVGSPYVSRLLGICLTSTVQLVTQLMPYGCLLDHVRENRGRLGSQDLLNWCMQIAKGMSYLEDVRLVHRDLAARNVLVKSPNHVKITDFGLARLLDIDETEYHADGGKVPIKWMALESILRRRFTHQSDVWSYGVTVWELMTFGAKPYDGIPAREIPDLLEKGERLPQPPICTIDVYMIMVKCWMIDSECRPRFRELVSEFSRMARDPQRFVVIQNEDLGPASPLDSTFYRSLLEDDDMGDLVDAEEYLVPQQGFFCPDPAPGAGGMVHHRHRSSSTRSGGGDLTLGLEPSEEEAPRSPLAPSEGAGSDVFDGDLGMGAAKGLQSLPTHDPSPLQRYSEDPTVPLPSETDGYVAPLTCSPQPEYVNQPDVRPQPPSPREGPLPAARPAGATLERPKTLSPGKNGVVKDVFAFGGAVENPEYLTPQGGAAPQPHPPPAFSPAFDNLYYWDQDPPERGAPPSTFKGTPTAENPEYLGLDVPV

Take `Cc1ccc(CNC(=O)C2CC(=O)OC23CCCC3)c(C)c1` (stereo not given): the viability in assay [1] was 86%; in assay [3] it was 86% (inactive); in assay [4] it was 96.5% (inactive); in assay [5], 106% (inactive); in assay [6] (setting [9]) it was 94.1%; in assay [6] (setting [10]), 106%. Also, the Her2 level in assay [2] was 100% (inactive). Moreover, the differential viability (reversal) in assay [6] (H69AR cells + 2 uM doxorubicin) was 12.3% (inactive). For the same compound, the inhibition in assay [7] was -5.89% (inactive); in assay [8] it was 3.17% (inactive).

Turning to `Cc1ccccc1NC(=O)CSc1nnc(Cc2cccn2C)n1-c1ccc(F)cc1`, the viability in assay [1] was 88.5%; in assay [3], 88.5% (inactive); in assay [4], 78.6% (inactive); in assay [5], 100% (inactive); in assay [6] (setting [9]), 102%; in assay [6] (setting [10]), 100%. In assay [2], the Her2 level was 112% (inactive). Moreover, in assay [6] (H69AR cells + 2 uM doxorubicin), the differential viability (reversal) was -1.44% (inactive). Besides, the inhibition in assay [7] was -0.9% (inactive); in assay [8], -3.5% (inactive).

Consider `COc1ccc(N2CCN(CCNS(=O)(=O)c3cccc4nsnc34)CC2)cc1`, for which the viability in assay [1] was 98%; in assay [3], 98% (inactive); in assay [4], 102% (inactive); in assay [5] it was 91.1% (inactive); in assay [6] (setting [9]), 94.1%; in assay [6] (setting [10]), 91.1%. Further, in assay [2], the Her2 level is 91% (inactive). For the same compound, the differential viability (reversal) in assay [6] (H69AR cells + 2 uM doxorubicin) was -2.98% (inactive). Further, the inhibition in assay [7] is -5.2% (inactive); in assay [8], 1.11% (inactive).

As for `CCCCn1c(CN2CCN(CCO)CC2)nc2ccccc21`, the viability was 84% in assay [1]; 84% (inactive) in assay [3]; 91.8% (inactive) in assay [4]; 96% (inactive) in assay [5]; 90.7% in assay [6] (setting [9]); 96% in assay [6] (setting [10]). For the same compound, the Her2 level in assay [2] was 92% (inactive). For the same compound, in assay [6] (H69AR cells + 2 uM doxorubicin), the differential viability (reversal) is 5.24% (inactive). Also, the values for the inhibition in assay [7] and in assay [8] were -0.39% (inactive) and -6.55% (inactive), respectively.

On to `CC(C)(C)c1ccc2c(c1)OCC(C(=O)O)O2` (stereo not given), for which the viability in assay [1] was 99.5%; in assay [3], 99.5% (inactive); in assay [4], 99.3% (inactive); in assay [5] it was 106% (inactive); in assay [6] (setting [9]), 96.3%; in assay [6] (setting [10]) it was 106%. The Her2 level in assay [2] is 106% (inactive). In assay [6] (H69AR cells + 2 uM doxorubicin), the differential viability (reversal) is 9.5% (inactive). The inhibition in assay [7] was 0.55% (inactive); in assay [8], -3.65% (inactive).

As for `CC(=O)NC1(C(F)(F)F)NC(=O)N(CC(C)C)C1=O` (stereo not given), the viability in assay [1] was 103%; in assay [3] it was 103% (inactive); in assay [4], 91.1% (inactive); in assay [5], 102% (inactive); in assay [6] (setting [9]), 83.6%; in assay [6] (setting [10]) it was 102%. The Her2 level in assay [2] was 109% (inactive). Moreover, in assay [6] (H69AR cells + 2 uM doxorubicin), the differential viability (reversal) is 18.8% (inactive). The values for the inhibition in assay [7] and in assay [8] were -2.3% (inactive) and -0.66% (inactive), respectively.

As to `COCCNC(=O)c1c(N)n(/N=C/c2cccs2)c2nc3ccccc3nc12`, the viability was 110% in assay [1]; 110% (inactive) in assay [3]; 78.2% (inactive) in assay [4]; 74.7% (inactive) in assay [5]; 74.4% in assay [6] (setting [9]); 74.7% in assay [6] (setting [10]). The Her2 level in assay [2] is 75.5% (inactive). The differential viability (reversal) in assay [6] (H69AR cells + 2 uM doxorubicin) was 0.24% (inactive). For the same compound, the results for the inhibition in assay [7] and in assay [8] were 0.66% (inactive) and 3.11% (inactive), respectively.

Regarding `CCC(=O)Nc1cc(C)c(NC(=O)C23CC4CC(CC(C4)C2)C3)cn1`, the viability was 106% in assay [1]; 106% (inactive) in assay [3]; 84.9% (inactive) in assay [4]; 107% (inactive) in assay [5]; 98% in assay [6] (setting [9]); 107% in assay [6] (setting [10]). Besides, the Her2 level in assay [2] is 85% (inactive). The differential viability (reversal) in assay [6] (H69AR cells + 2 uM doxorubicin) was 8.51% (inactive). In addition, the inhibition in assay [7] was -3.65% (inactive); in assay [8], -2.62% (inactive).

Turning to `CCN(CC(=O)NCc1cccs1)C(=O)c1cc(S(=O)(=O)N2CCOCC2)ccc1C`, the viability was 89.5% in assay [1]; 89.5% (inactive) in assay [3]; 98.8% (inactive) in assay [4]; 87.7% (inactive) in assay [5]; 88.3% in assay [6] (setting [9]); 87.7% in assay [6] (setting [10]). Also, the Her2 level in assay [2] was 118% (inactive). The differential viability (reversal) in assay [6] (H69AR cells + 2 uM doxorubicin) was -0.58% (inactive). The inhibition in assay [7] is -4.03% (inactive); in assay [8] it was -10% (inactive).

`CC(=O)c1c(C)[nH]c(C(=O)NCc2cccs2)c1C`: the viability in assay [1] is 97%; in assay [3], 97% (inactive); in assay [4] it was 93.8% (inactive); in assay [5], 94.9% (inactive); in assay [6] (setting [9]), 83.7%; in assay [6] (setting [10]) it was 94.9%. In assay [2], the Her2 level was 90% (inactive). Further, in assay [6] (H69AR cells + 2 uM doxorubicin), the differential viability (reversal) is 11.2% (inactive). Besides, the inhibition in assay [7] was 0.39% (inactive); in assay [8] it was -1.45% (inactive).

With `Cc1ccc(OCC(=O)N2CCN(C(=O)CCC3CCCC3)CC2)cc1`, the viability is 104% in assay [1]; 104% (inactive) in assay [3]; 94.6% (inactive) in assay [4]; 86.6% (inactive) in assay [5]; 100% in assay [6] (setting [9]); 86.6% in assay [6] (setting [10]). The Her2 level in assay [2] was 93.5% (inactive). For the same compound, in assay [6] (H69AR cells + 2 uM doxorubicin), the differential viability (reversal) was -13.4% (inactive). Moreover, the figures for the inhibition in assay [7] and in assay [8] were -6.89% (inactive) and -2.33% (inactive), respectively.

In the case of `O=C(NCCc1ccccc1)C1CCCN(S(=O)(=O)c2cccs2)C1` (stereo not given), the viability was 89% in assay [1]; 89% (inactive) in assay [3]; 112% (inactive) in assay [4]; 93.8% (inactive) in assay [5]; 86.7% in assay [6] (setting [9]); 93.8% in assay [6] (setting [10]). In assay [2], the Her2 level was 91% (inactive). The differential viability (reversal) in assay [6] (H69AR cells + 2 uM doxorubicin) was 7.11% (inactive). Moreover, the inhibition was 1.79% (inactive) in assay [7] and -0.33% (inactive) in assay [8].

With `CC1=C(C(=O)NCc2ccccn2)C2(CCC(C)CC2)OC1=O` (stereo not given), the viability in assay [1] is 94.5%; in assay [3], 94.5% (inactive); in assay [4], 103% (inactive); in assay [5], 89.4% (inactive); in assay [6] (setting [9]), 89.7%; in assay [6] (setting [10]) it was 89.4%. Further, in assay [2], the Her2 level is 99% (inactive). For the same compound, in assay [6] (H69AR cells + 2 uM doxorubicin), the differential viability (reversal) is -0.25% (inactive). Also, the inhibition in assay [7] is -5.47% (inactive); in assay [8], -1.97% (inactive).

Consider `O=c1[nH]c2ccc(S(=O)(=O)N3CCN(C4CCCCC4)CC3)cc2[nH]c1=O`, for which the viability in assay [1] is 90.5%; in assay [3], 90.5% (inactive); in assay [4], 91.8% (inactive); in assay [5], 103% (inactive); in assay [6] (setting [9]) it was 93.7%; in assay [6] (setting [10]) it was 103%. For the same compound, in assay [2], the Her2 level is 104% (inactive). Further, the differential viability (reversal) in assay [6] (H69AR cells + 2 uM doxorubicin) was 9.67% (inactive). For the same compound, the inhibition was 0.92% (inactive) in assay [7] and -12.6% (inactive) in assay [8].

For `CC(=O)N1CCc2cc(S(=O)(=O)CCC(=O)Nc3cccc(F)c3)ccc21`, the viability is 109% in assay [1]; 109% (inactive) in assay [3]; 97.3% (inactive) in assay [4]; 93.8% (inactive) in assay [5]; 80.7% in assay [6] (setting [9]); 93.8% in assay [6] (setting [10]). Also, the Her2 level in assay [2] is 104% (inactive). In assay [6] (H69AR cells + 2 uM doxorubicin), the differential viability (reversal) is 13.1% (inactive). The inhibition is -4.74% (inactive) in assay [7] and -1.5% (inactive) in assay [8].
